Results taken from article PMC7114156 (Antiviral Research, 2009).
“And” between values parts separate entries of the source, which are not always exact repeats. Equal entries are not always repeated. Marks after values point to notes of the source that are not given here.

Key:
[1] = test system: Caski; assay: Growth of Caski; assay type: cell-based, human; details: 72 h
Method in brief: (§1)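 Cell lines carrying integrated viral genomes were plated in 96-well plates in medium with test compound. Growth was read by ATP luminescence (CellTiter-Glo) for HEK293 and WI38 VA13, and by MTS reduction (A490 after 2 h at 37 °C) for Namalwa, W12 20861, SiHa, Caski and HeLa. K and Imax came from a fit to a modified Hill equation.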

[2] = test system: CIN612 cells; assay: Growth of CIN612 cells, MTS; assay type: cell-based, human
[3] = Growth of resting PBMC, MTS; assay type: cell-based; details: human, resting PBMCs
[4] = test system: adenovirus type 5; assay: Adenovirus assay: adenovirus-5 replication in HFF cells, viral DNA by qPCR; assay type: cell-based; details: Ad5 in HFF cells, MOI 3, 72 h
[5] = test system: HPV-31; assay: HPV DNA by qPCR in CIN612 cells; assay type: cell-based
[6] = test system: WI38 VA13; assay: Growth of WI38 VA13; assay type: cell-based, human
Method in brief: as §1

[7] = test system: HPV-16; assay: HPV DNA by qPCR in W12-20850 cells; assay type: cell-based
[8] = test system: IM9 cells; assay: Apoptosis assay; assay type: cell-based, human; details: IM9, 20 h exposure
Method in brief: (§2)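 Apoptosis read as cytoplasmic histone-associated DNA fragments with a Cell Death Detection ELISA kit. Exposure was 20 h for IM9 and MT4 and 40 h for W12 and U937. A405 was read kinetically at 30 °C, and the rate per hour came from linear regression of the linear portion. A Fas-activating antibody was the positive control.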

[9] = test system: HIV-1; assay: HIV-1 infection in PBMCs; assay type: cell-based
[10] = test system: U937; assay: Growth of U937, MTS; assay type: cell-based, human
Method in brief: (§3)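 Cells were plated in 96-well plates in medium holding serial dilutions of test compound, 1 nM to 10 μM, with DMSO ≤1% (v/v) final. Growth was read by MTS after 72 h at 37 °C: 2 h with reagent plus phenazine methosulfate, then A490. K and Imax came from a fit to a modified Hill equation. Vero cells are African Green monkey.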

[11] = test system: Huh7; assay: Growth of Huh7, MTS; assay type: cell-based, human
Method in brief: as §3

[12] = test system: a variety of unrelated viruses; assay: Replication of a variety of unrelated viruses in vitro; assay type: cell-based
[13] = test system: U937 cells; assay: Apoptosis assay; assay type: cell-based, human; details: U937, 40 h exposure
Method in brief: as §2

[14] = test system: EBV; assay: Lytic replication of EBV induced by sodium butyrate and PMA in P3HR1 cells; assay type: cell-based
[15] = test system: HKC cells; assay: mRNA measurement by RT-qPCR in HKC cells; assay type: cell-based, human; details: for Fold increase due to GSK983, ABCD1 mRNA / Fold increase due to GSK983, ABCG1 mRNA / Fold increase due to GSK983, ADAMTS5 mRNA / Fold increase due to GSK983, BIK mRNA / Fold increase due to GSK983, MDM2 mRNA / Fold increase due to GSK983, MGP mRNA / Fold increase due to GSK983, CDKN1A mRNA / Fold increase due to GSK983, CSF2 mRNA / Fold increase due to GSK983, IFI6 mRNA / Fold increase due to GSK983, IFI16 mRNA / Fold increase due to GSK983, MMP1 mRNA / Fold increase due to GSK983, IRF3 mRNA / Fold increase due to GSK983, IRF9 mRNA: HKC cells
[16] = Growth of resting B cells, CTG; assay type: cell-based; details: human
Method in brief: (§4)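 Primary cells were plated in 96-well plates with serial dilutions of test compound, 3 nM to 100 μM, for 72 h at 37 °C. Read-out was CTG for resting B and CD4 T cells and MTS for PBMC, WI38 and HUVEC. Purity was 90–95% for B cells and 97% for CD4 cells. Activated PBMCs were stimulated with phytohemagglutinin plus IL2.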

[17] = Growth of activated primary CD4 T cells, CTG; assay type: cell-based; details: human, CC50, host primary cell growth
[18] = Growth of resting CD4 T cells, CTG; assay type: cell-based; details: human
Method in brief: as §4

[19] = test system: HeLa; assay: Growth of HeLa; assay type: cell-based, human; details: 72 h
Method in brief: as §1

[20] = test system: HPV-16; assay: HPV DNA by qPCR in HKC/HPV16 cells; assay type: cell-based
[21] = test system: cell lines immortalized by non-viral transformation events; assay: Growth of cell lines immortalized by non-viral transformation events; assay type: cell-based; details: Homo sapiens, read-out: Median effect concentrations, range
Method in brief: as §3

[22] = test system: Jurkat; assay: Growth of Jurkat, MTS; assay type: cell-based, human; details: 72 h
Method in brief: as §3

[23] = Homo sapiens, read-out: K, Growth, MTS
[24] = 10 nM, 24 h, not significantly different from 1
[25] = 100 nM, 24 h, not significantly different from 1
[26] = 100 nM, 48 h, not significantly different from 1

O=C(N[C@@H]1CCCc2c1[nH]c1ccc(Cl)cc21)c1ccccn1 [GSK983, N-[(1R)-6-Chloro-2,3,4,9-tetrahydro-1H-carbazol-1-yl]-2-pyridinecarboxamide]
Imax, Growth, MTS ([1]; Caski, HPV16 integrated): 33 ± 1.5%
EC50 ([1]; Homo sapiens, Ca-Ski, read-out: K, Growth, MTS): 32 ± 6 nM
Imax, Growth, MTS ([2]; CIN612): 70 ± 1%
EC50 [2, 23]: 2.8 ± 0.1 nM
CC50 at 72 h [3]: 520000 nM
Imax, viral DNA by qPCR [4]: 100%
Imax, HPV DNA, qPCR ([5]; CIN612, HPV type 31): 86 ± 1%
Selectivity index ([5]; HPV DNA qPCR in CIN612 vs HKC): 16,600 ± 5,000
EC50 ([5]; read-out: K, HPV DNA, qPCR): 2.4 ± 0.1 nM
EC50 ([6]; Homo sapiens, WI-38 VA13, 72 h, read-out: K, Growth, CTG): 16 ± 5 nM
Imax, Growth, CTG ([6]; WI38 VA13, SV40 integrated, 72 h): 28% and 28 ± 2%
Selectivity index ([7]; HPV DNA qPCR in W12-20850 vs HKC): 12,000 ± 4,000
Imax, HPV DNA, qPCR ([7]; W12-20850, HPV type 16): 85 ± 2%
EC50 ([7]; W12-20850, read-out: K, HPV DNA, qPCR): 3.3 ± 0.5 nM
HPV copy number, expressed as HPV genomes per actin gene ([7]; W12 cells, at 100 nM GSK983, reduced from 460): 150 HPV genomes per actin gene
Apoptosis [8]: induced apoptosis
Susceptibility of HIV ([9]; at concentrations below 1 μM): not susceptible
Inhibition of HIV-1 infection in PBMCs ([9]; concentration range 1 nM to 100 μM): 50% inhibition in the micromolar range
EC50 ([10]; Homo sapiens, U-937, 72 h, read-out: K, growth, MTS): 26 ± 4 nM
Outcome of growth inhibition over time ([10]; U937, 3 days, rate of MTS reduction): cytostasis
Imax, Growth, MTS ([10]; U937, monocyte, 72 h): 55 ± 2%
EC50 ([11]; Homo sapiens, Huh-7, 72 h, read-out: K, growth, MTS): 41 ± 10 nM
Imax, Growth, MTS ([11]; Huh7, liver epithelial, 72 h): 26 ± 1%
Observed maximum inhibition of viral DNA ([12]; productive or episomal infections): 86–99%
EC50 ([12]; read-out: EC50 values, replication of a variety of unrelated viruses in vitro): 5 to 20 nM
Apoptosis [13]: apoptosis did not occur
Susceptibility of lytic replication of EBV ([14]; at concentrations below 1 μM): not susceptible
Inhibition of lytic replication of EBV below 10 μM ([14]; below 10 μM, data not shown): No significant inhibition
Inhibition of lytic replication of EBV ([14]; induced by sodium butyrate and PMA in P3HR1 cells, data not shown): did not inhibit
Fold increase due to GSK983, ABCD1 mRNA ([15]; 10 nM, 24 h): 2.0 fold
Fold increase due to GSK983, ABCG1 mRNA ([15]; 10 nM, 24 h): 2.5 fold
Fold increase due to GSK983, ADAMTS5 mRNA ([15]; 10 nM, 24 h): 2.6 fold
Fold increase due to GSK983, BIK mRNA ([15]; 10 nM, 24 h): 2.2 fold
Fold increase due to GSK983, MDM2 mRNA ([15]; 10 nM, 24 h): 2.1 fold
Fold increase due to GSK983, MGP mRNA ([15]; 10 nM, 24 h): 1.9 fold
Fold increase due to GSK983, CDKN1A mRNA [15, 24]: 1.7 ^b fold
Fold increase due to GSK983, CSF2 mRNA [15, 24]: 1 ^b fold
Fold increase due to GSK983, IFI6 mRNA [15, 24]: 1.3 ^b fold
Fold increase due to GSK983, IFI16 mRNA [15, 24]: 2.3 ^b fold
Fold increase due to GSK983, MMP1 mRNA [15, 24]: 5.8 ^b fold
Fold increase due to GSK983, ABCD1 mRNA ([15]; 10 nM, 48 h): 4.5 fold
Fold increase due to GSK983, ABCG1 mRNA ([15]; 10 nM, 48 h): 3.1 fold
Fold increase due to GSK983, ADAMTS5 mRNA ([15]; 10 nM, 48 h): 2.3 fold
Fold increase due to GSK983, BIK mRNA ([15]; 10 nM, 48 h): 1.8 fold
Fold increase due to GSK983, CDKN1A mRNA ([15]; 10 nM, 48 h): 1.6 fold
Fold increase due to GSK983, CSF2 mRNA ([15]; 10 nM, 48 h): 4.1 fold
Fold increase due to GSK983, IFI16 mRNA ([15]; 10 nM, 48 h): 2.7 fold
Fold increase due to GSK983, IRF3 mRNA ([15]; 10 nM, 48 h): 2.4 fold
Fold increase due to GSK983, MDM2 mRNA ([15]; 10 nM, 48 h): 3.2 fold
Fold increase due to GSK983, MGP mRNA ([15]; 10 nM, 48 h): 2.9 fold
Fold increase due to GSK983, MMP1 mRNA ([15]; 10 nM, 48 h): 2.2 fold
Fold increase due to GSK983, IRF9 mRNA ([15]; 10 nM, 48 h, not significantly different from 1): 1.5 ^b fold
Fold increase due to GSK983, ABCD1 mRNA ([15]; 100 nM, 24 h): 2.3 fold
Fold increase due to GSK983, ABCG1 mRNA ([15]; 100 nM, 24 h): 5.0 fold
Fold increase due to GSK983, BIK mRNA ([15]; 100 nM, 24 h): 2.3 fold
Fold increase due to GSK983, CDKN1A mRNA ([15]; 100 nM, 24 h): 1.8 fold
Fold increase due to GSK983, CSF2 mRNA ([15]; 100 nM, 24 h): 2.8 fold
Fold increase due to GSK983, IRF9 mRNA ([15]; 100 nM, 24 h): 1.6 fold
Fold increase due to GSK983, MDM2 mRNA ([15]; 100 nM, 24 h): 2.4 fold
Fold increase due to GSK983, MGP mRNA ([15]; 100 nM, 24 h): 2.0 fold
Fold increase due to GSK983, ADAMTS5 mRNA [15, 25]: 1.3 ^b fold
Fold increase due to GSK983, IFI6 mRNA [15, 25]: 1.1 ^b fold
Fold increase due to GSK983, IRF3 mRNA [15, 25]: 1.1 ^b fold
Fold increase due to GSK983, MMP1 mRNA [15, 25]: 5.2 ^b fold
Fold increase due to GSK983, ABCD1 mRNA ([15]; 100 nM, 48 h): 3.7 fold
Fold increase due to GSK983, ABCG1 mRNA ([15]; 100 nM, 48 h): 4.8 fold
Fold increase due to GSK983, ADAMTS5 mRNA ([15]; 100 nM, 48 h): 7.5 fold
Fold increase due to GSK983, BIK mRNA ([15]; 100 nM, 48 h): 3.7 fold
Fold increase due to GSK983, CDKN1A mRNA ([15]; 100 nM, 48 h): 4.3 fold
Fold increase due to GSK983, CSF2 mRNA ([15]; 100 nM, 48 h): 5.8 fold
Fold increase due to GSK983, MDM2 mRNA ([15]; 100 nM, 48 h): 2.9 fold
Fold increase due to GSK983, MGP mRNA ([15]; 100 nM, 48 h): 3.0 fold
Fold increase due to GSK983, MMP1 mRNA ([15]; 100 nM, 48 h): 5.0 fold
Fold increase due to GSK983, IFI16 mRNA [15, 26]: 0.8 ^b fold
Fold increase due to GSK983, IRF3 mRNA [15, 26]: 0.8 ^b fold
Fold increase due to GSK983, IRF9 mRNA [15, 26]: 1.5 ^b fold
Number of genes of the Pathway Set with significant increases in expression ([15]; primary human keratinocytes, at both 10 and 100 nM, 546 genes): 9 genes
CC50 at 72 h [16]: > 10000 nM
CC50 at 72 h [17]: 57000 nM
CC50 at 72 h [18]: 60000 nM
Imax, Growth, MTS ([19]; HPV 18 integrated): 50 ± 0.8%
EC50 [19, 23]: 20 ± 2 nM
Imax, HPV DNA, qPCR ([20]; HKC/HPV16, HPV type 16): 89 ± 2%
Selectivity index ([20]; HPV DNA qPCR in HKC/HPV16 vs HKC): 18,000 ± 5,600
EC50 ([20]; Human papillomavirus 16, read-out: K, HPV DNA, qPCR): 2.2 ± 0.2 nM
EC50 [21]: 10 to 50 nM
EC50 ([22]; Homo sapiens, read-out: K, growth, MTS): 52 ± 3 nM
Imax, Growth, MTS ([22]; T lymphoblast): 51 ± 1%
